The values that follow come from ChEMBL document CHEMBL3286143, “Minimizing the Contribution of Enterohepatic Recirculation to Clearance in Rat for the NCINI Class of Inhibitors of HIV” (ACS Med Chem Lett, 2014).

The structures appear in SMILES notation. In brackets after ≈: the same amount, converted by molar mass.

The subject of series [1] is Human immunodeficiency virus 1. The experiment in a line: Antiviral activity against HIV1 NL4.3 harboring integrase T124/T125 mutant relative to control in presence of 50% human serum. Type of series: functional. In a few lines:
(§1)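 Serum shift for the same NL4.3 IN-variant viruses, from EC50 values measured with and without 50% human serum.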

Series [2] concerns Human immunodeficiency virus 1. Put plainly: Antiviral activity against HIV1 NL4.3 harboring integrase N124/T125 mutant relative to control in presence of 50% human serum. Type of series: functional. The method, boiled down: as §1
Series [3] is described as follows: Half life in bile duct cannulated rat. Type of series: ADME, organism-based. Particulars: in vivo.
The subject of series [4] is Human immunodeficiency virus 1. Put plainly: Antiviral activity against HIV1 NL4.3 harboring integrase A124/T125 mutant relative to control in presence of 50% human serum. Type of series: functional. In a few lines: as §1
For the next series, the target named is Cytochrome P450 2D6 (Homo sapiens, UniProt P10635). Put plainly: Inhibition of CYP2D6 (unknown origin). Type of series: ADME.
Cytochrome P450 2D6, sequence (P10635 whole entry): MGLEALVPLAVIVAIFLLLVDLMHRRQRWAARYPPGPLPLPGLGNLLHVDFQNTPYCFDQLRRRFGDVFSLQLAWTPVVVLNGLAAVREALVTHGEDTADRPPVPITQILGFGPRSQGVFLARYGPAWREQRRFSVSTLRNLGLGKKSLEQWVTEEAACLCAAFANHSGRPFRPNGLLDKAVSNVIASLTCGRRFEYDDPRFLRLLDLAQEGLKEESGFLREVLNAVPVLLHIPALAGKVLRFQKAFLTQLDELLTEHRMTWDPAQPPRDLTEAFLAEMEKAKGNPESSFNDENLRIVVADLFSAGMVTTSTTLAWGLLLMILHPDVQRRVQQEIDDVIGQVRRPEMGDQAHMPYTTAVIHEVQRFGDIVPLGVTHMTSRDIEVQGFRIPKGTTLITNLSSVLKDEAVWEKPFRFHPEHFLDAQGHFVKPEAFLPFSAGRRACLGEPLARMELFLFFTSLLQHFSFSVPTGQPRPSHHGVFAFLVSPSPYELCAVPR
The next series is filed under the species Rattus norvegicus. The experiment in a line: Clearance in rat. Conditions: in vivo. Type of series: ADME, organism-based.
Series [5] can be described thus: Half life in rat liver microsomes. Type of series: ADME. (In general: Liver microsomes are a subcellular fraction often used to study metabolism.)
For series [6], the system named is Human immunodeficiency virus 1. The experiment in a line: Antiviral activity against HIV1 NL4.3 harboring integrase A124/A125 mutant relative to control in presence of 50% human serum. It counts as functional. In a few lines: as §1
Series [7] in a line: Solubility of the compound at pH 6.8. It counts as physicochemical. Particulars: buffer.
Series [8] concerns Human immunodeficiency virus 1. The experiment in a line: Antiviral activity against HIV-1 NL4.3-HxB2 virus harboring integrase T124/T125 mutant relative to control in presence of 50% human serum. Type of series: functional.
Series [9] relates to Human immunodeficiency virus 1. The experiment in a line: Antiviral activity against HIV1 NL4.3 harboring integrase N124/A125 mutant relative to control in presence of 50% human serum. It counts as functional. The method, boiled down:
as §1

Series [10] relates to Human immunodeficiency virus 1. Put plainly: Antiviral activity against HIV-1 NL4.3-HxB2 virus harboring integrase T124/T125 mutant. Type of series: functional, organism-based. Particulars: Human immunodeficiency virus 1, NL4.3-HxB2; pooled result: one value given for 4 cell lines, strains, targets or settings.
Series [11] is described as follows: Drug excretion in bile duct cannulated rat bile after 3 hrs. Particulars: read-out: Drug excretion. It counts as ADME. In a few lines: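 Rats with cannulated bile ducts were dosed, and the fraction of compound excreted into bile was measured at the 3 h time point.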
Series [12] deals with T1, Human immunodeficiency virus type 1 integrase (Human immunodeficiency virus 1, UniProt Q7ZJM1). The experiment in a line: Apparent binding affinity to His-tagged HIV integrase. Particulars: read-out: Kd(app).
T1 sequence (Q7ZJM1 whole entry): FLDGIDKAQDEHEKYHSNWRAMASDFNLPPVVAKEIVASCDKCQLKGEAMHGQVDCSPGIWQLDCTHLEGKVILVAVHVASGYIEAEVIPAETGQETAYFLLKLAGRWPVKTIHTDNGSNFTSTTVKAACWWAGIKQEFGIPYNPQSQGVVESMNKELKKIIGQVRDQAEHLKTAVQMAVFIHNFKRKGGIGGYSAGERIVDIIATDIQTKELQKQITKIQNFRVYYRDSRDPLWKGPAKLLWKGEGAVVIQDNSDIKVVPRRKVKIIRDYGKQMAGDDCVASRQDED
Series [13] relates to Human immunodeficiency virus 1. The experiment in a line: Antiviral activity against HIV1 NL4.3 harboring integrase T124/T125 mutant. Type of series: functional, organism-based. Conditions: Human immunodeficiency virus 1, NL4.3. In a few lines: (§2)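 Cell-based antiviral assay giving EC50 (nM) against wild-type NL4.3 (IN T124/T125) or recombinant NL4.3 engineered to carry the naturally polymorphic integrase residues at positions 124 and 125.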

Series [14] concerns the target T1, Human immunodeficiency virus type 1 integrase. The experiment in a line: Apparent binding affinity to Trx-His-tagged HIV integrase. Particulars: read-out: Kd(app). The method, boiled down:
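Apparent dissociation constant from the same displacement assay, run instead with a thioredoxin-tagged His6 integrase construct.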

Series [15] has as its system Human immunodeficiency virus 1. Put plainly: Antiviral activity against HIV1 NL4.3 harboring integrase N124/T125 mutant. Type of series: functional, organism-based. Conditions: Human immunodeficiency virus 1, NL4.3. In a few lines: as §2
Series [16] in a line: Half life in human liver microsomes. Type of series: ADME.
Series [17] has as its system Human immunodeficiency virus 1. The experiment in a line: Antiviral activity against HIV1 NL4.3 harboring integrase T124/A125 mutant. It counts as functional, organism-based. Conditions: Human immunodeficiency virus 1, NL4.3. In a few lines:
as §2

Series [18] concerns the target Human immunodeficiency virus type 1 integrase (Human immunodeficiency virus 1) (UniProt Q7ZJM1). Put plainly: Ratio of app-Kd for Trx-His-tagged HIV integrase to His-tagged HIV integrase.
A short description of series [19]: Half life in rat. Type of series: ADME, organism-based. Particulars: in vivo.
The next series addresses Cytochrome P450 3A4 (Homo sapiens, UniProt P08684). The experiment in a line: Inhibition of CYP3A4 (unknown origin). It counts as ADME.
Series [20] in a line: Lipophilicity, log D of the compound at pH 7.4. It counts as physicochemical. Particulars: buffer.
The nature of series [21]: Apparent permeability in human Caco2 cells. Type of series: ADME, cell-based. Particulars: Caco-2. (Passage across Caco-2 layers is used to estimate intestinal permeability.)

Human immunodeficiency virus type 1 integrase (Human immunodeficiency virus 1), sequence (Q7ZJM1 as listed by the source): as the sequence (Q7ZJM1 whole entry) above
Cytochrome P450 3A4, sequence (P08684 whole entry): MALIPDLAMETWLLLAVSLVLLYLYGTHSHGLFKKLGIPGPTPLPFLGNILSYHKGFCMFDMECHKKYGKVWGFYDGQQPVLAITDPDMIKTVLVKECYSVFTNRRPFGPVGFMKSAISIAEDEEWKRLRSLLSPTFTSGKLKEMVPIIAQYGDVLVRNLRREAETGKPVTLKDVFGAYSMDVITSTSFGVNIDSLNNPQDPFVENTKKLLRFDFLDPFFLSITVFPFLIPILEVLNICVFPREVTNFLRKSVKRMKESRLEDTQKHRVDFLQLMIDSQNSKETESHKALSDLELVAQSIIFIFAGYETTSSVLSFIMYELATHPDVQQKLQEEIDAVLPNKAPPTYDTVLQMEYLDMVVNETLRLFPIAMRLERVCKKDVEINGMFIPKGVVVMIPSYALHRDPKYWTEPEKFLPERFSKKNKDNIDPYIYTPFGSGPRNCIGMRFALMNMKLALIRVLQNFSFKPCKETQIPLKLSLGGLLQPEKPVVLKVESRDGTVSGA

For orientation: half-life means the time in which the quantity being followed falls by half. A high value points to slow loss. For orientation: IC50 means the concentration at which inhibition is half-maximal. Read a low IC50 as greater potency. One may read the solubility as the dissolved amount per volume that the medium holds. As a reminder, the EC50 is the concentration at which the effect is half-maximal. Higher therefore signals weaker potency. For `Cc1nc2ccccc2c(-c2ccc3c4c(ccnc24)CCO3)c1[C@H](OC(C)(C)C)C(=O)O` [BI-224436], the “fold change (FC)” value in [1], in [2], in series [4], in series [6], in [8] and in series [9] was 2.1 each time. The half-life in series [3] was 1.6 h; in series [5], greater than 5 h. Further, the IC50 against Cytochrome P450 2D6 was greater than 30000 nM. This molecule also had a CL in the series listed under Rattus norvegicus of 0.7%. This molecule gave a solubility in series [7] greater than 850 µg/mL. In series [10], a half-maximal response (EC50) required 11 nM. Also, the dose excreted at 3 h in series [11] was determined as 60%.

With `Cc1nc2c(c(-c3ccc4c(c3)CCCO4)c1[C@H](OC(C)(C)C)C(=O)O)CCCc1ccccc1-2`, the Kd in series [12] amounted to 1100 nM. In series [13], this molecule displayed an EC50 of 560 nM.

For `Cc1nc(-c2ccc(-c3ccncc3)cc2)c(C)c(-c2ccc3c(c2)CCCO3)c1[C@H](OC(C)(C)C)C(=O)O`, the Kd in [14] is 24 nM. In addition, the figures for the EC50 in series [13] and in series [15] were 23 nM and 150 nM, respectively.

Take `Cc1ccc(-c2nc(C)c([C@H](OC(C)(C)C)C(=O)O)c(-c3ccc4c(c3)CCCO4)c2C)cc1C`: in [14], the Kd was found to be 27 nM. Moreover, the half-life in [5] turned out to be 1.83 h; in series [16] it was 0.567 h. The values for the EC50 in series [13] and in [15] were 11 nM and 1400 nM, respectively.

`Cc1nc2ccccc2c(-c2ccc3c(c2)CCCO3)c1[C@H](OC(C)(C)C)C(=O)O`: the Kd in [12] was 24 nM. The EC50 in series [17] amounted to 30 nM; in series [13], 51 nM; in series [15] it was 77 nM.

Turning to `Cc1nc(-c2cccc(-c3cnn(C)c3)c2)c(C)c(-c2ccc3c(c2)CCCO3)c1[C@H](OC(C)(C)C)C(=O)O`, the Kd in series [14] worked out at 59 nM. The EC50 in series [13] was 24 nM; in series [15], 920 nM.

For `Cc1cc(-c2nc(C)c([C@H](OC(C)(C)C)C(=O)O)c(-c3ccc4c(c3)CCCO4)c2C)ccc1Cl`, in series [14], the Kd is 17 nM. Also, the EC50 in series [13] is 5.8 nM; in series [15], 960 nM. This molecule displayed a half-life in [16] of 0.717 h.

For `Cc1ccc(-c2nc(C)c([C@H](OC(C)(C)C)C(=O)O)c(-c3ccc4c(c3C)CCCO4)c2C)cc1C` (single isomer, unassigned; atropisomer), the Kd in series [14] amounted to 26 nM. In addition, the half-life in series [5] was found to be 1.5 h; in [16], 1.13 h. Besides, the EC50 worked out at 2.7 nM in series [13] and 620 nM in [15].

Turning to `Cc1cccc(-c2nc(C)c([C@H](OC(C)(C)C)C(=O)O)c(-c3ccc4c(c3)CCCO4)c2C)c1`, the figures for the EC50 in series [13] and in series [15] were 23 nM and 1100 nM, respectively.

Take `Cc1nc(-c2ccccc2)c(C)c(-c2ccc3c(c2)CCCO3)c1[C@H](OC(C)(C)C)C(=O)O`: the Ratio in series [18] came to 25. Further, the Kd in series [14] was 40 nM; in [12], 1000 nM. Further, the EC50 stood at 78 nM in [17], 68 nM in series [13] and 800 nM in series [15]. The same molecule had a half-life in series [16] of 0.533 h.

On to `Cc1noc(C)c1-c1ccc(-c2nc(C)c([C@H](OC(C)(C)C)C(=O)O)c(-c3ccc4c(c3)CCCO4)c2C)cc1`, for which the EC50 worked out at 5.5 nM in [13] and 390 nM in series [15].

With `Cc1ccc(-c2nc(C)c([C@H](OC(C)(C)C)C(=O)O)c(-c3ccc4c(c3Cl)NCCO4)c2C)cc1C` (single isomer, unassigned; atropisomer), the Kd in series [14] was 28 nM. Further, the results for the half-life in series [5] and in series [16] were 0.933 h and 1.7 h, respectively. Moreover, the EC50 in series [13] is 3.3 nM; in [15], 830 nM.

On to `Cc1nc(-c2cccc(-c3ccnn3C)c2)c(C)c(-c2ccc3c(c2)CCCO3)c1[C@H](OC(C)(C)C)C(=O)O`, for which the Kd in series [14] was 52 nM. Further, the figures for the EC50 in series [13] and in series [15] were 10 nM and 1000 nM, respectively.

Regarding `Cc1ccc(-c2nc(C)c([C@H](OC(C)(C)C)C(=O)O)c(-c3ccc4c(c3)CCCO4)c2C)cc1`, the Kd in series [14] is 31 nM. Besides, the EC50 in [13] was determined as 18 nM; in [15] it was 1400 nM. Moreover, the half-life in series [16] stood at 0.717 h.

For `Cc1noc(C)c1-c1ccc(-c2nc(C)c([C@H](OC(C)(C)C)C(=O)O)c(-c3ccc4c(c3)CCCO4)c2C)c(F)c1`, the Kd in series [14] stood at 35 nM. Further, the EC50 in series [13] turned out to be 7.3 nM; in series [15], 830 nM. Further, the half-life in series [16] is 1 h.

For `Cc1nc2c(c(-c3ccc4c(c3)CCCO4)c1[C@H](OC(C)(C)C)C(=O)O)Cc1ccccc1-2`, the Kd in series [12] worked out at 160 nM. The EC50 was 110 nM in series [17], 72 nM in series [13] and 34 nM in series [15].

The logD is lipophilicity at a set pH, counting ionised and neutral species. Read a low logD as lower lipophilicity. What is called Papp is the rate of passage across a membrane or cell layer, normalised by area and donor concentration. For `Cc1noc(C)c1-c1ccc(-c2nc(C)c([C@H](OC(C)(C)C)C(=O)O)c(-c3ccc(Cl)cc3)c2C)cc1`, the “fold change (FC)” value in series [1], in series [2], in series [4], in series [6], in [8] and in series [9] was 9.9 in each case. In series [14], the Kd turned out to be 50 nM. Also, the half-life was 5.4 h in series [3], 8.9 h in series [19], 2.67 h in series [5] and 3.83 h in [16]. Moreover, the IC50 against Cytochrome P450 2D6 was greater than 30000 nM; on Cytochrome P450 3A4, 17000 nM. The same molecule displayed a CL in the series filed under Rattus norvegicus of 0.6%. This molecule returned a logD in [20] of 3.1. For the same molecule, the EC50 was 7.7 nM in series [13], 6.5 nM in [10] and 810 nM in [15]. Moreover, the solubility in series [7] was determined as 250 µg/mL (≈ 482 µM). The Papp in series [21] worked out at 17 ×10⁻⁶ cm/s. Moreover, in series [11], the dose excreted at 3 h amounted to 22%.

For the molecule `Cc1ccc(-c2nc(C)c([C@H](OC(C)(C)C)C(=O)O)c(-c3ccc(Cl)cc3)c2C)cc1C`, the Kd in series [14] was found to be 40 nM. For the same molecule, the half-life is 0.85 h in series [5] and 1.28 h in series [16]. Besides, the EC50 in series [13] worked out at 14 nM; in [15] it was 2700 nM.

Take `Cc1nc2c(ccc3ccccc32)c(-c2ccc3c(c2)CCCO3)c1[C@H](OC(C)(C)C)C(=O)O`: the Kd in [12] came to 180 nM. Further, the EC50 came to 63 nM in series [17] and 62 nM in [13].
